Series [1] can be described thus: Induction of nitric oxide release in phosphate buffer at 10^-4 M at pH 7.4 after 1 hr by Griess colorimetric method in presence of N-acetylcysteine. The class given is physicochemical. The settings on record: pH 7.4, 1 h, 100 µM. The essentials: (§1)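 Final drug concentration 10^-4 M, added from DMF into 1:1 50 mM phosphate buffer (pH 7.4)/MeOH containing 5 × 10^-4 M N-acetylcysteine, at 37 °C. Nitrite read with Griess reagent after 10 min at room temperature, absorbance at 546 nm. Calibration with sodium nitrite standards (10–80 nmol/ml). Reported as mol NO per mol, n = 4 reaction mixtures.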
For orientation: Griess reagent forms a coloured azo dye with nitrite.

Series [2] is described as follows: Induction of nitric oxide release in phosphate buffer at 10^-4 M at pH 7.4 after 2 hrs by Griess colorimetric method in presence of N-acetylcysteine. The class given is physicochemical. The settings on record: pH 7.4, 2 h, 100 µM. Put shortly: as §1
Series [3] in a line: Induction of nitric oxide release in phosphate buffer at 10^-4 M at pH 7.4 after 3 hrs by Griess colorimetric method in presence of N-acetylcysteine. The settings on record: pH 7.4, 3 h, 100 µM. It is filed as physicochemical. Put shortly: as §1
Series [4] in a line: Induction of nitric oxide release in phosphate buffer at 10^-4 M at pH 7.4 after 4 hrs by Griess colorimetric method in presence of N-acetylcysteine. The class given is physicochemical. The settings on record: pH 7.4, 4 h, 100 µM. The essentials: as §1
Series [5] is described as follows: Induction of nitric oxide release in phosphate buffer at 10^-4 M at pH 7.4 after 5 hrs by Griess colorimetric method in presence of N-acetylcysteine. It is filed as physicochemical. The note with it: pH 7.4, 5 h, 100 µM. The essentials: as §1
A short description of series [6]: Induction of nitric oxide release in phosphate buffer at 10^-4 M at pH 7.4 after 6 hrs by Griess colorimetric method in presence of N-acetylcysteine. It is filed as physicochemical. The settings on record: pH 7.4, 6 h, 100 µM. Put shortly: as §1
Series [7] in a line: Induction of nitric oxide release in HCl buffer at 10^-4 M at pH 1 after 1 hr by Griess colorimetric method in presence of N-acetylcysteine. It is filed as physicochemical. The note with it: pH 1, 1 h, 100 µM. The essentials:
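Same Griess nitrite procedure at 10^-4 M final drug with N-acetylcysteine at 37 °C, but with 0.1 N HCl (pH 1) in place of the pH 7.4 phosphate buffer. Absorbance at 546 nm against a sodium nitrite calibration curve.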

The subject of series [8] is Rattus norvegicus. Kind of series: Antiinflammatory activity in albino rat assessed as inhibition of carrageenan-induced paw edema at 0.28 mmol/kg, po administered 30 mins prior to carrageenan-challenge measured after 1 hr relative to control. The class given is functional. The essentials:
(§2)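 Male albino rats in groups of four were fasted 24 h with water allowed. Dosing was oral at 0.28 mmol/kg, suspended in 0.5% w/v CMC; controls got CMC alone. After 30 min, 0.1 ml of 1% carrageenan in saline went subplantar into the right hind paw and saline into the left. Paw thickness was read by caliper before and at 1–5 h. % inhibition = [(VR−VL)control−(VR−VL)treated]/(VR−VL)control ×100. Mean ± SEM, n = 4, one-way ANOVA vs control.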
A general note: Carrageenan injected into the paw causes an acute inflammation.

Series [9] concerns Rattus norvegicus. Kind of series: Antiinflammatory activity in albino rat assessed as inhibition of carrageenan-induced paw edema at 0.28 mmol/kg, po administered 30 mins prior to carrageenan-challenge measured after 2 hrs relative to control. It is filed as functional. The essentials:
as §2

Series [10] concerns Rattus norvegicus. Put plainly: Antiinflammatory activity in albino rat assessed as inhibition of carrageenan-induced paw edema at 0.28 mmol/kg, po administered 30 mins prior to carrageenan-challenge measured after 3 hrs relative to control. It is filed as functional. Put shortly: as §2
The test system of series [11] is Rattus norvegicus. Put plainly: Antiinflammatory activity in albino rat assessed as inhibition of carrageenan-induced paw edema at 0.28 mmol/kg, po administered 30 mins prior to carrageenan-challenge measured after 4 hrs relative to control. It is filed as functional. The essentials:
as §2

Series [12] relates to Rattus norvegicus. Put plainly: Antiinflammatory activity in albino rat assessed as inhibition of carrageenan-induced paw edema at 0.28 mmol/kg, po administered 30 mins prior to carrageenan-challenge measured after 5 hrs relative to control. The class given is functional. The essentials:
as §2

The test system of series [13] is Rattus norvegicus. Put plainly: Ulcerogenic activity in albino rat carrageenan-induced paw edema model assessed as ulcer index at 0.28 mmol/kg, po (reference value: 0.60 +/- 0.05). The class given is toxicity, organism-based. The note with it: in vivo. Put shortly: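 Rats given the compound orally at 0.28 mmol/kg, suspended in 0.5% aqueous CMC; vehicle-only control, n = 4 per group. Gastric ulcers graded by area: I (<1 mm²), II (1–3 mm²), III (>3 mm²). Ulcer index = 1×(level I count) + 2×(level II) + 3×(level III). Mean ± SEM, one-way ANOVA versus control.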

Series [14] relates to Rattus norvegicus. Put plainly: Gastrointestinal toxicity in albino rat carrageenan-induced paw edema model assessed as capillary vasodilatation of lamina propria associated with accumulation of edema fluid at 0.28 mmol/kg, po by hematoxylin and eosin staining-based light microscopic analysis. The settings on record: in vivo. The class given is organism-based. Put shortly:
(§3)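 Rats were dosed orally at 0.28 mmol/kg, suspended in 0.5% aqueous CMC; vehicle-only animals served as controls. After ulcer scoring, stomach sections were stained with haematoxylin and eosin: acid-alcohol differentiation, then 1% eosin for 10 min. Sections were dehydrated, cleared in xylene, mounted and examined by light microscopy.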

In series [15] the test system is Rattus norvegicus. Kind of series: Gastrointestinal toxicity in albino rat carrageenan-induced paw edema model assessed as acute inflammatory cell infiltrating its whole thickness at 0.28 mmol/kg, po by hematoxylin and eosin staining-based light microscopic analysis. The class given is organism-based. The note with it: in vivo. Put shortly:
as §3

Series [16] relates to Rattus norvegicus. Kind of series: Gastrointestinal toxicity in albino rat carrageenan-induced paw edema model assessed as severe atrophic gastritis and gland atrophy at 0.28 mmol/kg, po by hematoxylin and eosin staining-based light microscopic analysis. The note with it: in vivo. The class given is organism-based. The essentials: as §3
Series [17] concerns Rattus norvegicus. Put plainly: Gastrointestinal toxicity in albino rat carrageenan-induced paw edema model assessed as appearance of ulcer at 0.28 mmol/kg, po by hematoxylin and eosin staining-based light microscopic analysis. It is filed as organism-based. The settings on record: in vivo. The essentials: as §3
Series [18] concerns Rattus norvegicus. Put plainly: Gastrointestinal toxicity in albino rat carrageenan-induced paw edema model assessed as decrease in thickness of gastric mucosa with marked loss of mucosal membrane at areas of ulceration at 0.28 mmol/kg, po by hematoxylin and eosin staining-based light microscopic analysis. The class given is organism-based. The settings on record: in vivo. The essentials: as §3

Series [19] relates to Rattus norvegicus. Put plainly: Gastrointestinal toxicity in albino rat carrageenan-induced paw edema model assessed as destruction of surface epithelium and epithelial lining of gastric pits at 0.28 mmol/kg, po by hematoxylin and eosin staining-based light microscopic analysis. The class given is organism-based, Stomach. The settings on record: in vivo. Put shortly: as §3

Series [20] relates to Rattus norvegicus. Put plainly: Gastrointestinal toxicity in albino rat carrageenan-induced paw edema model assessed as apoptotic glandular epithelial cells at 0.28 mmol/kg, po by hematoxylin and eosin staining-based light microscopic analysis. The class given is organism-based, Epithelial cell. The settings on record: in vivo. The essentials:
as §3

With `C=CCn1c(SCC(=O)Nc2ccc(/C(C)=N/O)cc2)nnc1-c1ccc(OC)c(OC)c1`, the Activity in series [1] stood at 0.13 mol/mol; in [2], 0.16 mol/mol; in series [3], 0.32 mol/mol; in series [4] it was 0.35 mol/mol; in series [5], 0.27 mol/mol; in series [6] it was 0.26 mol/mol. For the same compound, the Activity entry is reported as “Not Active” in [7]; “Non-toxic” in series [14]; “Non-toxic” in series [15]; “Non-toxic” in [16]; “Non-toxic” in [17]. For the same compound, the inhibition in vivo (in general, the drop in the measured response relative to a control, in per cent) at 280 µmol/kg in series [8] amounted to 53%; in [9], 56%; in series [10], 70%; in [11], 79%; in series [12] it was 79%. The UI in series [13] worked out at 0.25.
As to `COc1ccc2c(c1)c(CC(=O)O)c(C)n2C(=O)c1ccc(Cl)cc1` [INDOMETHACIN], the inhibition in vivo at 280 µmol/kg in series [8] is 51%; in series [9], 67%; in [10], 74%; in [11] it was 83%; in series [12], 87%. Moreover, in series [13], the UI is given as 63.34. For the same compound, the Activity entry in series [18], in [14], in [15], in series [19], in series [16] and in [20] was “Toxic” in each case.
